Assays:
Hepatitis C virus = experiment: Antiviral activity against Hepatitis C virus 1b con1 infected in human hepatoma cells assessed as decrease in replicon RNA level after 3 days by RT-PCR analysis; format: functional, organism-based, Hepacivirus hominis; settings: genotype 1b Con1, 72 h
How it was run: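 Con1 genotype 1b replicon cells were seeded at 5000 cells/well one day before treatment. Compound in DMSO was added (final 0.5% DMSO, 10% FBS) as 10 serial twofold dilutions in triplicate. Cells were harvested 3 days after dosing. Replicon RNA was quantified by real-time RT-PCR (Taqman), normalized to GAPDH RNA, and EC50 was calculated.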

[1] = Cytotoxicity against human hepatoma cells after 3 days by MTS assay; format: cell-based
How it was run: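 MTS cell proliferation assay on replicon cells handled as in the replicon activity assay (seeded one day before, 0.5% DMSO, 10% FBS, serial dilutions), read 3 days after dosing. CC50 is the concentration giving 50% inhibition relative to vehicle-treated cells.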

[2] = Cytotoxicity against human hepatoma cells assessed as decrease in GADPH RNA level after 3 days by Rt-PCR analysis; format: cell-based
[3] = AUC (0 to 6 hrs) in rat at 10 mg/kg, po; format: ADME, organism-based; parameters: time < 6 hr, dose 10 mg/kg, route oral; settings: plasma
How it was run: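 Rats were dosed orally at 10 mpk in 0.4% methylcellulose, n=2 per compound. Plasma was sampled at 8 time points up to 6 h, and exposure was reported as AUC0-6 h.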

[4] = Drug uptake in rat liver at 10 mg/kg, po at 6 hrs; format: ADME, organism-based; parameters: dose 10 mg/kg, route oral; settings: read-out: Drug uptake
How it was run: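 Rats were dosed orally at 10 mpk in 0.4% methylcellulose, n=2. Animals were sacrificed at 6 h, and liver was harvested and processed to measure compound concentration (liver C6 h).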

Row | Compound | EC50 (Hepatitis C virus) | CC50 at 72 h [1] | CC50 at 72 h [2] | AUC(0-t) at 6 h [3] | concentration at 6 h [4]
1 | Cc1ccc([C@@H](C)Nc2nc(C)c(-c3nc4cnccc4s3)c(N[C@@H]3C[C@H](CO)[C@@H](O)[C@H]3O)n2)cc1 | 0.114 µM | > 25 µM | 25 µM | 0.1 µM·h | 116 ng/g
2 | Cc1nc(NCC2CCN(C)CC2)nc(N[C@@H]2C[C@H](CO)[C@@H](O)[C@H]2O)c1-c1nc2cnccc2s1 | 1.68 µM | > 25 µM | 25 µM |  | 
3 | Cc1nc(N[C@H](C)c2ccc(-c3cnn(C)c3)cc2)nc(N[C@@H]2C[C@H](CO)[C@@H](O)[C@H]2O)c1-c1nc2cnccc2s1 | 0.017 µM | 25 µM | 25 µM |  | 
4 | Cc1nc(NCc2ccc(OC(F)(F)F)cc2)nc(N[C@@H]2C[C@H](CO)[C@@H](O)[C@H]2O)c1-c1nc2cnccc2s1 | 0.003 µM | 25 µM | 25 µM |  | 
5 | Cc1nc(NCC(F)(F)F)nc(N[C@@H]2C[C@H](CO)[C@@H](O)[C@H]2O)c1-c1nc2cnccc2s1 | 0.016 µM | > 25 µM | 25 µM |  | 
6 | Cc1cc2sc(-c3c(C)nc(N[C@H](C)c4ccc(OC(F)(F)F)cc4)nc3N[C@@H]3C[C@H](CO)[C@@H](O)[C@H]3O)nc2c(C)n1 | 0.043 µM | 12 µM | 20 µM | 5.6 µM·h | 9800 ng/g
7 | Cc1nc(NCc2c(F)cccc2F)nc(N[C@@H]2C[C@H](CO)[C@@H](O)[C@H]2O)c1-c1nc2cnccc2s1 | 0.001 µM | 10 µM | 4 µM |  | 
8 | Cc1nc(N[C@H](C)c2ccc(OC(F)(F)F)cc2)nc(N[C@@H]2C[C@H](CO)[C@@H](O)[C@H]2O)c1-c1nc2c(CCC#N)nccc2s1 | 0.034 µM | 12 µM | 12 µM | 0.4 µM·h | 16 ng/g
9 | Cc1nc(NCC2CC2)nc(N[C@@H]2C[C@H](CO)[C@@H](O)[C@H]2O)c1-c1nc2cnccc2s1 | 0.008 µM | 5 µM | 3 µM | 0.4 µM·h | 192 ng/g
10 | CCc1nc(C)cc2sc(-c3c(C)nc(N[C@H](C)c4ccc(OC(F)(F)F)cc4)nc3N[C@@H]3C[C@H](CO)[C@@H](O)[C@H]3O)nc12 | 0.264 µM | 24 µM | 23 µM | 25 µM·h | 257 ng/g
11 | CCc1nccc2sc(-c3c(C)nc(N[C@H](C)c4ccc(OC(F)(F)F)cc4)nc3N[C@@H]3C[C@H](CO)[C@@H](O)[C@H]3O)nc12 | 0.02 µM | 7 µM | 7 µM | 5.8 µM·h | 6000 ng/g
12 | CCOCCNc1nc(C)c(-c2nc3cnccc3s2)c(N[C@@H]2C[C@H](CO)[C@@H](O)[C@H]2O)n1 | 0.009 µM | 16 µM | 25 µM | 0.2 µM·h | 368 ng/g
13 | Cc1nc(NC2CC2)nc(N[C@@H]2C[C@H](CO)[C@@H](O)[C@H]2O)c1-c1nc2cnccc2s1 | 0.125 µM | 19 µM | 25 µM | 1.4 µM·h | 276 ng/g
14 | COc1cc(CCNc2nc(C)c(-c3nc4cnccc4s3)c(N[C@@H]3C[C@H](CO)[C@@H](O)[C@H]3O)n2)cc(OC)c1 | 0.012 µM | 19 µM | 25 µM | 0.1 µM·h | 100 ng/g
15 | CCc1cc2sc(-c3c(C)nc(N[C@H](C)c4ccc(OC(F)(F)F)cc4)nc3N[C@@H]3C[C@H](CO)[C@@H](O)[C@H]3O)nc2c(CC)n1 | 0.069 µM | 13 µM | 12 µM |  | 
16 | Cc1nc(N(C)Cc2ccccc2)nc(N[C@@H]2C[C@H](CO)[C@@H](O)[C@H]2O)c1-c1nc2cnccc2s1 | 0.301 µM | > 25 µM | 25 µM | 0.2 µM·h | 100 ng/g

Row | Compound | EC50 (Hepatitis C virus) | CC50 at 72 h [1] | CC50 at 72 h [2] | AUC(0-t) at 6 h [3] | concentration at 6 h [4]
17 | Cc1nc(N[C@@H](C)c2ccccc2)nc(N[C@@H]2C[C@H](CO)[C@@H](O)[C@H]2O)c1-c1nc2cnccc2s1 | 0.222 µM | > 25 µM | 25 µM | 0.1 µM·h | 77 ng/g
18 | COC(=O)CCc1nccc2sc(-c3c(C)nc(N[C@H](C)c4ccc(OC(F)(F)F)cc4)nc3N[C@@H]3C[C@H](CO)[C@@H](O)[C@H]3O)nc12 | 0.059 µM | 14 µM | 23 µM |  | 
19 | Cc1cc2sc(-c3c(C)nc(N[C@H](C)c4ccc(OC(F)(F)F)cc4)nc3N[C@@H]3C[C@H](CO)[C@@H](O)[C@H]3O)nc2c(C2CC2)n1 | 0.703 µM | 24 µM | 21 µM |  | 
20 | Cc1nc(N[C@H](C)c2ccccc2)nc(N[C@@H]2C[C@H](CO)[C@@H](O)[C@H]2O)c1-c1nc2cnccc2s1 | 0.007 µM | > 25 µM | 25 µM | 0.2 µM·h | 104 ng/g
21 | Cc1nc(NCc2ccccc2)nc(N[C@@H]2C[C@H](CO)[C@@H](O)[C@H]2O)c1-c1nc2cnccc2s1 | 0.003 µM | 14 µM | 25 µM |  | 
22 | Cc1nc(NC(C)(C)c2ccccc2)nc(N[C@@H]2C[C@H](CO)[C@@H](O)[C@H]2O)c1-c1nc2cnccc2s1 | 6.2 µM | > 25 µM | 25 µM |  | 
23 | Cc1nc(N[C@H](C)c2ccc(F)cc2)nc(N[C@@H]2C[C@H](CO)[C@@H](O)[C@H]2O)c1-c1nc2cnccc2s1 | 0.222 µM | 25 µM | 25 µM |  | 
24 | Cc1nc(N[C@H](C)c2ccccc2OC(F)(F)F)nc(N[C@@H]2C[C@H](CO)[C@@H](O)[C@H]2O)c1-c1nc2cnccc2s1 | 0.017 µM | 23 µM | 24 µM | 0.5 µM·h | 506 ng/g
25 | Cc1nc(N[C@H](C)c2ccc(OC(F)(F)F)cc2)nc(N[C@@H]2C[C@H](CO)[C@@H](O)[C@H]2O)c1-c1nc2c(CC(C)(C)C)nccc2s1 | 0.026 µM | 13 µM | 10 µM | 3.2 µM·h | 4400 ng/g
26 | Cc1nc(N(C)C)nc(N[C@@H]2C[C@H](CO)[C@@H](O)[C@H]2O)c1-c1nc2cnccc2s1 | 0.557 µM | > 25 µM | 25 µM | 7.5 µM·h | 1400 ng/g
27 | Cc1cc2sc(-c3c(C)nc(N[C@H](C)c4ccc(OC(F)(F)F)cc4)nc3N[C@@H]3C[C@H](CO)[C@@H](O)[C@H]3O)nc2cn1 | 0.038 µM | > 25 µM | 25 µM |  | 
28 | Cc1ccc(C2(Nc3nc(C)c(-c4nc5cnccc5s4)c(N[C@@H]4C[C@H](CO)[C@@H](O)[C@H]4O)n3)CC2)cc1 | 3.17 µM | > 25 µM | 25 µM |  | 
29 | Cc1nc(N)nc(N[C@@H]2C[C@H](CO)[C@@H](O)[C@H]2O)c1-c1nc2cnccc2s1 | 0.124 µM | 18 µM | 25 µM |  | 
30 | CNc1nc(C)c(-c2nc3cnccc3s2)c(N[C@@H]2C[C@H](CO)[C@@H](O)[C@H]2O)n1 | 0.052 µM | 20 µM | 14 µM | 0.3 µM·h | 
31 | Cc1nc(N[C@H](C)c2ccc(OC(F)(F)F)cc2)nc(N[C@@H]2C[C@H](CO)[C@@H](O)[C@H]2O)c1-c1nc2c(C(C)C)nccc2s1 | 0.026 µM | 10 µM | 11 µM | 3.2 µM·h | 8500 ng/g
32 | Cc1nc(N[C@H](C)c2ccc(OC(F)(F)F)cc2)nc(N[C@@H]2C[C@H](CO)[C@@H](O)[C@H]2O)c1-c1nc2c(N)nccc2s1 | 0.037 µM | > 25 µM | 25 µM |  | 
